Test system: MS2 coat protein
Test: apparent Kd, MS2 coat protein; higher = weaker binding; RNA-MaP array
Outline: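 In Tris-HCl pH 7.5 buffer with KCl, MgCl2, BSA, DTT, tRNA and Tween20, with or without input ligand, fluorescently labeled MS2 coat protein at 1.5 nM to 3 μM was incubated at room temperature with designed RNAs. The RNAs had been transcribed on an Illumina sequencing chip from sequenced DNA templates, and incubation ran 0.8–1.5 h at the lowest to 10–20 min at the highest concentrations. Apparent Kd is the median of binding-curve fits for individual clusters. Designs measured on fewer than 10 clusters were excluded.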

[1] = designed as: ON switch for flavin mononucleotide, no ligand
[2] = ligand present: flavin mononucleotide, designed as: ON switch for flavin mononucleotide
[3] = designed as: OFF switch for flavin mononucleotide, no ligand
[4] = ligand present: flavin mononucleotide, designed as: OFF switch for flavin mononucleotide
[5] = designed as: ON switch for theophylline, no ligand
[6] = ligand present: theophylline, designed as: ON switch for theophylline
[7] = designed as: OFF switch for tryptophan, no ligand
[8] = ligand present: tryptophan, designed as: OFF switch for tryptophan
[9] = designed as: OFF switch for theophylline, no ligand
[10] = ligand present: theophylline, designed as: OFF switch for theophylline

Sequence | apparent Kd [1] | apparent Kd [2] | apparent Kd [3] | apparent Kd [4] | further results
AUAUGCGAUUGAGGAUAUAGGGAGAGGCUAACUCUAGAAGGCAAUGUAUGGAAUAGCUUACACAUGAGGAUCACCCAUGUUGCU | 9.73 nM | 7.27 nM |  |  | 
AUAUUUUCAGGAUAUCAACUUCACUACAUGAGGAUCACCCAUGUCCUCUAUUGUUUACUGUGAGAAGGGAAAGAGA |  |  | 1010 nM | 507 nM | 
AUCUAACAUGAGGAUCACCCAUGUCAGGAUAUUGCAGCCGUAGUAGGUCUAGUUUGUGCAAGAAGGGACAUCUC |  |  | 9.55 nM | 22.5 nM | 
AUGCAACAUGAGGAUCACCCAUGUGGUGAUACCAGUCGACAAGUAGACCCUUGGCAGCACAGCCGAUAUCGAGAGAGAUUUUUGG |  |  |  |  | apparent Kd [5]: 487 nM; apparent Kd [6]: 650 nM
AUGCAUCUAGGAUAUGCGGUGAUUUACAUGAGGAUCACCCAUGUAGACCACCGGUCUAGAGCAGAAGGAGAUGUGG |  |  | 5.17 nM | 5.54 nM | 
CACGAUCGAGAAGAGUGCAACAUGAGGAUCACCCAUGUAUUCAGAAGGGCCACGACCUUAGUAGGGCAGGAUAUGAUACGAUAC | 26.2 nM | 19.9 nM |  |  | 
CACUACUCCCAAGGAUAUUACGCUACAAAUCUUACUAACAUGAGGAUCACCCAUGUUCGGAACGGAAAGAAGGUGGGCUUAUAC | 9.38 nM | 8.22 nM |  |  | 
CAGGCUUUCAAGAAGGACCUGGUAACAUCAGUGGUAGGAUAUUGGUUAAGCUUGGCUUGACAUGAGGAUCACCCAUGUGGCGUA | 47.4 nM | 11.4 nM |  |  | 
CCAACAACGGAGAAGGCGUGACUGGUUUCACAGACAGUGUGGCACAUGAGGAUCACCCAUGUGAACGAGGAUAUCCGUGUGCGA | 11.6 nM | 7.4 nM |  |  | 
CCCAAAGACACAUGAGGAUCACCCAUGUUCCGCAAACAAUUGGAGGAUAUGAAGGAACGCAGCAAACAGAAGGCCAUAAAUAGC | 16.8 nM | 9.67 nM |  |  | 
CCGAACAUGAGGAUCACCCAUGUAUCCGAGCGAGGACCGGUACGGCCGCCACUCGAACUGCACCGGAAAAGGGAAACACCGAUCC |  |  |  |  | apparent Kd (designed as: ON switch for tryptophan, no ligand): 56.2 nM; apparent Kd (ligand present: tryptophan, designed as: ON switch for tryptophan): 61.8 nM
CCGAAUCAAACUGAUAGUCUACAUGAGGAUCACCCAUGUGAAAAGGAUAUCUUUUGAACUGACGAAGAGAAGGUUUUAGAGGGU |  |  | 7.77 nM | 8 nM | 
CCGCCACUACAUGAGGAUCACCCAUGUGAACCGUAGAACAUGAGAAGGUGCCUAAAGCUCGAGGGCAAGGAUAUCAACCGCCGC | 125 nM | 97.5 nM |  |  | 
CCUCACGAAAUCGAUGAAAGCAUGUGGCACCGAGGACCGGUACGGCCGCCACUCGCAUCCACACAUGAGGAUCACCCAUGUAAGA |  |  |  |  | apparent Kd [7]: 39.3 nM; apparent Kd [8]: 51.6 nM
CCUUUACAUGAGGAUCACCCAUGUGAAAUGGAUUGCGUAAAUAGAAGGCAUCAGAUCGUACAUGAUGAGGAUAUAUUAUCGAGU | 15.3 nM | 7.44 nM |  |  | 
CGAUAUGAGGUCGAUACCAGCAGCUUCAAGCACAUGAGGAUCACCCAUGUCCAUUUUACUUGCCCUUGGCAGCGACUUUGGAAAC |  |  |  |  | apparent Kd [5]: 39.4 nM; apparent Kd [6]: 13.8 nM
CGCAGACAUGAGGAUCACCCAUGUACCAUGAACAGGAAUACAAGAAGGGCAAACUUUAGAUUGAUGCAGGAUAUUGUCACGAGA | 25.8 nM | 14 nM |  |  | 
CGCCUAGGGUAUCAGGAUAUGACGGGCAUAACAUGAGGAUCACCCAUGUAAGAGUAGUACAGUUGUCAGAAGGGAUGAUCUAGAAU | 162 nM | 25.5 nM |  |  | 
CGCGUGUUCGAGGAUAUGGAACUGAUAUUAGACCCAGAAGGCGAGACAUGAGGAUCACCCAUGUGAGGACUAAC |  |  | 18.6 nM | 53.8 nM | 
CGGUUACAUGAGGAUCACCCAUGUUCCAUGGUUGAAGGAUAUGGCGACGGCGCGUGGGUACCAGAAGGUCAGGCAC | 26 nM | 19.6 nM |  |  | 
CGUCACCUAAAAGGAUAUCUACAAUACAGGAUUGCGUCUCACAUGAGGAUCACCCAUGUGUGUCCAGAGAAGGUUUCGGCACGU |  |  | 8.55 nM | 8.34 nM | 
CGUUCCAGGGAGAAGGGCUACAAGAUCUUUCCAGCAGGAUAUCCCAACAUGAGGAUCACCCAUGUAGUCGUGUUAUUGGCUAUA | 243 nM | 86.4 nM |  |  | 
CUAACUCGUGUUAGGAUAUGGUAAGGGCUAGCCACCCAGAAGGAACAUGAGGAUCACCCAUGUCGACAGUCCCG |  |  | 17.8 nM | 49.1 nM | 
CUAUCACAUGAGGAUCACCCAUGUAUGAUAAUCAUAGGAUAUAGUGCCAGCCAUAAUUUACUAGAAGGAUGUUUCU | 11.7 nM | 10.1 nM |  |  | 
CUCCCUCAGUCAGGAUAUGUGUCUUCCCAACAGGACAUGAGGAUCACCCAUGUCGCAAGCAUGGGACAGAAGGGACAUGGAGCC |  |  | 23.8 nM | 19.6 nM | 
CUCGCUAAAGUAGGAUAUACACAGACAUGAGGAUCACCCAUGUAACGAUGAACCCUUAUUAGAUGGUAGAAGGACUCAAGGCCG |  |  | 13.1 nM |  | 
CUCUCGGCAGGAUAUCGGCAGAUAAACAUGAGGAUCACCCAUGUGUUCUUAAAAUUCCGUCGAGAAGGGCCGCGAU |  |  | 4.68 nM | 5.16 nM | 

Sequence | apparent Kd [1] | apparent Kd [2] | apparent Kd [3] | apparent Kd [4] | further results
CUGUUUACAUGAGCCCGUCAUAUAUACGAUACCAGUUAAAGAUGAAACCCUUGGCAGCGUAGGACAUGAGGAUCACCCAUGUGCC |  |  |  |  | apparent Kd [9]: 18.6 nM; apparent Kd [10]: 33.1 nM
GAAUUAUGACGUGAUACCAGUGGUCAAUACUGGGAACUUAACAUGAGGAUCACCCAUGUCCACCCUUGGCAGCACGCUGACAAUC |  |  |  |  | apparent Kd [9]: 94 nM; apparent Kd [10]: 236 nM
GACAGUUUAUAGGAUAUCGACUCGACUGGGCAUCGAGAAGGAUAAACAUGAGGAUCACCCAUGUGUGGUAGGAA |  |  | 39.2 nM | 125 nM | 
GACCAACAUGAGGAUCACCCAUGUCGAGUUGGAAGUUUUACGAGAAGGAUCCUCCUGCCGAGCGGAUAGGAUAUCGAAACGGAC |  |  | 11.5 nM | 8.93 nM | 
GACGGCUCUAAGGAGGAUAUGGGAAUCAGCACAUGAGGAUCACCCAUGUAAAUGCCUCGGCUGAACCAGAAGGCCUUGGUCAGGAC | 380 nM | 269 nM |  |  | 
GACUAACAUGAGGAUCACCCAUGUGAAGAUACCAGUAAUUUCACCUACCCUUGGCAGCUUUUUUUGAACGGCCUGAAUGCCUUGU |  |  |  |  | apparent Kd [5]: 11.3 nM; apparent Kd [6]: 17.1 nM
GCAAGGUUUGUAGGAUAUCGCGUGUGAUUGAACAUGAGGAUCACCCAUGUGGAGGUUCCAUUAUCCGAGAAGGACAAGACUCGA |  |  | 155 nM | 84.2 nM | 
GCAUGACAUGAGGAUCACCCAUGUGAAUUGUAGGAAGGAUAUAAUACUUGAUCCGCUGUCUUAGAAGGUCCAUAAU | 28.6 nM | 19.6 nM |  |  | 
GCGAUAGCUGUCAAGGAUAUGAGGCUGACCACAUGAGGAUCACCCAUGUUUACAACAAAAUAGAUUCAGAAGGUGACAACAAGUAG | 80.3 nM | 18.1 nM |  |  | 
GCUCUCCAAGGAUAUUAGGUGUGUUACAUGAGGAUCACCCAUGUUUUCCAAUGAAUCGUCUAAGAAGGUGGCUAUU |  |  | 14.3 nM | 12.9 nM | 
GGAAGCCGCUAGAAGGAAUAGCACGGGUGCUAAUUAGGAUAUAGUGUCCCAGCACAUGAGGAUCACCCAUGUAUAACACGAUCC | 20.1 nM | 16.9 nM |  |  | 
GGAAGCUCCUUGAGACAUGAGGAUCACCCAUGUGCCAUUCCGAGAAGGUAGACUGGACGAGAGGCUAAGGAUAUCGGCGCGCUC |  |  | 16.7 nM | 15.6 nM | 
GGACUACAUGAGGAUCACCCAUGUUUUUAAGACACAGGAUAUGAUCACCGCGGACAUGUAUCAGAAGGGUGUACAU | 21.8 nM | 10.1 nM |  |  | 
GGGACCGCAGCGUCAUACAUGAGGAUCACCCAUGUUUUACUAAGAAGGAUUAGGAAAGUAAGCUAAUAGGAUAUUACAAGGACA |  |  | 22.4 nM | 15.6 nM | 
GGUCAGCAGUCGGCCGCCACUAGUAUACAUGAGGAUCACCCAUGUCCCUUGCGCCUCACCGAUUUUAGGACCGGGACACUGCCUG |  |  |  |  | apparent Kd [7]: 32.8 nM; apparent Kd [8]: 29.3 nM
GGUCCCAUGCGACAGGAUAUUGGAUGCAGCACAUGAGGAUCACCCAUGUAUACAGUUAUGGAUAACAAGAAGGGUCGCUUUGCAUA | 45.3 nM | 15.2 nM |  |  | 
GUAACACAUGAGGAUCACCCAUGUUCCGAUACCAGUAUUGAAGAUUACCCUUGGCAGCGGGUAGGUCGGAGUGGACGGCCCGAGC |  |  |  |  | apparent Kd [6]: 26.1 nM
GUACACUCCACAGGAUAUGGUGUAGACCCUACGCCAGAAGGGUGCGUGGGUACAUGAGGAUCACCCAUGUUAAGUUUACAUACG |  |  | 12.9 nM | 15.5 nM | 
GUAGAGCUCAUAGGAUAUACUCGACCGGAGGCAGUAGAAGGAUGCGUCAAAUACAUGAGGAUCACCCAUGUGAUGGUAAUCGUC |  |  | 13.6 nM | 14.4 nM | 
GUAUGGCUCGAGGAUAUGUACGUAGGAGACUAGACAGAAGGCGAUACAUGAGGAUCACCCAUGUCCUAUUAACC |  |  | 188 nM | 129 nM | 
GUCGAAUCCUGAGGAUAUUCAGUGAUGGCUCAGACAUGAGGAUCACCCAUGUUACUCAGUGAGCGGAAGAAGGCAGCCUUCGGG | 163 nM | 131 nM |  |  | 
GUGAAACAUGAGGAUCACCCAUGUCAGGAUAUACUAAUGUCCGCUCGAUUGGACCUGUGUAGAAGGGACUGUGA |  |  | 12.7 nM | 17.6 nM | 
GUGCGCGUAAAAGGAUAUUCGGAUGAUAGAACUCGAAACUACAUGAGGAUCACCCAUGUCAAGAAGAAGAAGGUUUGGCGAAAU |  |  | 57.1 nM | 31.7 nM | 
GUUACCAUGUCGGCCGCCACUAACAAGGUUAUGGCAAGUCUACACGACAUGAGGAUCACCCAUGUUAGGACCGGGACCCAUACCC |  |  |  |  | apparent Kd [7]: 13.4 nM; apparent Kd [8]: 14 nM
GUUUUCAAGUCGGCCGCCACUGAUACAAUCCUCACCGGUUCACAUGAGGAUCACCCAUGUUCGCUCAGGACCGGGACCUUCUGUG |  |  |  |  | apparent Kd [7]: 127 nM; apparent Kd [8]: 108 nM
UAAAUCGAAGGAUAUACAUGUACAAGUAUCCGUCAAAGAGCACAUGAGGAUCACCCAUGUAGAAGGUCGACUAA |  |  | 19.2 nM | 57.6 nM | 
UAACUGGACCAGAAGGGAGCGCGUCGCGCAUCAACAUACAUGAGGAUCACCCAUGUUCGAGAGUCUCAGGAUAUGGCCGGUAUA | 9.92 nM | 7.91 nM |  |  | 

From the EternaBench riboswitch data
